Data reported in ChEMBL document CHEMBL3112393, “Structure-based design, synthesis and biological evaluation of diphenylmethylamine derivatives as novel Akt1 inhibitors” (Eur J Med Chem, 2014).
The source made the active and inactive calls. No cut-off for these calls is given here.

Legend:
[1] = biological target: T1, RAC-alpha serine/threonine-protein kinase (Homo sapiens, UniProt P31749); test: Inhibition of Akt1 (unknown origin) using ATP/eNOS as substrate at 10 uM preincubated for 5 mins followed by substrate addition measured after 30 mins by fluorescence polarization assay
T1 sequence (P31749 whole entry): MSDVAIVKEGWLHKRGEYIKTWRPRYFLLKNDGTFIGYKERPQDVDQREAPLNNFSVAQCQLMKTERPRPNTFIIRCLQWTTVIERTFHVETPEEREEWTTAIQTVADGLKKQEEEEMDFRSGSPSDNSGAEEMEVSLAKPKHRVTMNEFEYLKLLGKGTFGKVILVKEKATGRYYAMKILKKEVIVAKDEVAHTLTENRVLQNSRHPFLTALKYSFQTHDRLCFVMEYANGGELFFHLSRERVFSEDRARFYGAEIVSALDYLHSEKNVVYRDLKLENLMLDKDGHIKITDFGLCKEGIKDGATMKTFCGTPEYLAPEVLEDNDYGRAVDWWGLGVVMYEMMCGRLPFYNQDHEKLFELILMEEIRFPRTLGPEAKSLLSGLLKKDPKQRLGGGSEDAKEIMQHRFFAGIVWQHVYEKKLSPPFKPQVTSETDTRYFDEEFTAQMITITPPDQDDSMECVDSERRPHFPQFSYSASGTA
Summary of the method: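 Competitive fluorescence polarization kinase assay. 4 ng Akt1 in 2.5× kinase buffer (62.5 mM Tris-HCl pH 7.5, 25 mM MgCl₂, 12.5 mM β-glycerophosphate, 0.25 mM Na₃VO₄, 5 mM DTT) preincubated with DMSO vehicle or compound for 5 min at room temperature. ATP/eNOS substrate cocktail then added. Reaction stopped with 50 mM EDTA (pH 8.0), activity read per kit instructions. Single-point inhibition measured at 10.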

[2] = test system: HCT-116; test: Antiproliferative activity against human HCT116 cells after 72 hrs by MTT assay; format: functional, cell-based; conditions: HCT-116, 72 h
Summary of the method: (§1)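 MTT assay: cells seeded at 4000 per well, attached overnight, exposed to compound over 1.0–100.0 range for 72 h. MTT then added, 4 h more at 37 °C. Formazan dissolved in DMSO, absorbance at 570 nm. Triplicate wells in three independent experiments. IC50 from dose-effect analysis.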

[3] = test system: HL-60; test: Antiproliferative activity against human HL60 cells after 72 hrs by MTT assay; format: functional, cell-based; conditions: HL-60, 72 h; summary of the method: as §1
[4] = test system: OVCAR-8; test: Antiproliferative activity against human OVCAR8 cells after 72 hrs by MTT assay; format: functional, cell-based; conditions: OVCAR-8, 72 h; summary of the method: as §1
[5] = biological target: T1, RAC-alpha serine/threonine-protein kinase; test: Inhibition of Akt1 (unknown origin) using ATP/eNOS as substrate preincubated for 5 mins followed by substrate addition measured after 30 mins by fluorescence polarization assay
[6] = Inhibition of Drak (unknown origin); set-up: species or system Homo sapiens
[7] = biological target: T2, Serine/threonine-protein kinase B-raf (Homo sapiens, UniProt P15056)
T2 sequence (P15056 whole entry): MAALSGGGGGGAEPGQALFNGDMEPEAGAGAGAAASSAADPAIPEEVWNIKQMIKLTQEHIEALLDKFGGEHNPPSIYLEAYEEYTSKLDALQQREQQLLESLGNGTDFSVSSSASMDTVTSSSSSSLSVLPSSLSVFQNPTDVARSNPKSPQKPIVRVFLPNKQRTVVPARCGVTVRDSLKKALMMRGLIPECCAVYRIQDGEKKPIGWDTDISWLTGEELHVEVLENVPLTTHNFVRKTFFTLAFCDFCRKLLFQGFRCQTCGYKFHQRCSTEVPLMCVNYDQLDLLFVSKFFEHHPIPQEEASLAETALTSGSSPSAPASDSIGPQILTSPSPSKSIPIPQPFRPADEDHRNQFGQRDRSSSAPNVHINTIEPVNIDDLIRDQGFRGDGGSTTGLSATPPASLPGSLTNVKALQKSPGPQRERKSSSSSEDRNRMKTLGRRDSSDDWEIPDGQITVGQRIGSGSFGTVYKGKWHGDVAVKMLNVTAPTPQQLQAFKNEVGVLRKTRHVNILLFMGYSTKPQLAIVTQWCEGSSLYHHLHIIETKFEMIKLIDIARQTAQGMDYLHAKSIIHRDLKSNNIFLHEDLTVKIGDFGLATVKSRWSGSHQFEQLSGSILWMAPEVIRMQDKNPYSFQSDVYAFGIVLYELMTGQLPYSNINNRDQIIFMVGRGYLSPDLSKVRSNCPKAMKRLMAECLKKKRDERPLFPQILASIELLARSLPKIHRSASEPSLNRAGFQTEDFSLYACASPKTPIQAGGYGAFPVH

[8] = biological target: T1, RAC-alpha serine/threonine-protein kinase; test: Inhibition of Akt1 in human OVCAR8 cells assessed as effect on total GSK3beta level at 1 uM by Western blotting analysis; format: cell-based; conditions: OVCAR-8
Summary of the method: (§2)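 OVCAR-8 cells treated, washed with ice-cold PBS, lysed in buffer with NaF, β-glycerophosphate and PMSF. Lysate cleared at 13,000 rpm for 30 min at 4 °C, protein measured by Bradford. 40–80 of lysate protein run on SDS-PAGE and transferred to nitrocellulose. Blots probed with primary antibodies, then HRP secondaries, detected by ECL.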

[9] = biological target: Tyrosine-protein kinase JAK2 (Homo sapiens) (UniProt O60674); test: Inhibition of JAK2 (unknown origin) at 0.8 ug/ml
Chain of Tyrosine-protein kinase JAK2 (Homo sapiens) (O60674 whole entry): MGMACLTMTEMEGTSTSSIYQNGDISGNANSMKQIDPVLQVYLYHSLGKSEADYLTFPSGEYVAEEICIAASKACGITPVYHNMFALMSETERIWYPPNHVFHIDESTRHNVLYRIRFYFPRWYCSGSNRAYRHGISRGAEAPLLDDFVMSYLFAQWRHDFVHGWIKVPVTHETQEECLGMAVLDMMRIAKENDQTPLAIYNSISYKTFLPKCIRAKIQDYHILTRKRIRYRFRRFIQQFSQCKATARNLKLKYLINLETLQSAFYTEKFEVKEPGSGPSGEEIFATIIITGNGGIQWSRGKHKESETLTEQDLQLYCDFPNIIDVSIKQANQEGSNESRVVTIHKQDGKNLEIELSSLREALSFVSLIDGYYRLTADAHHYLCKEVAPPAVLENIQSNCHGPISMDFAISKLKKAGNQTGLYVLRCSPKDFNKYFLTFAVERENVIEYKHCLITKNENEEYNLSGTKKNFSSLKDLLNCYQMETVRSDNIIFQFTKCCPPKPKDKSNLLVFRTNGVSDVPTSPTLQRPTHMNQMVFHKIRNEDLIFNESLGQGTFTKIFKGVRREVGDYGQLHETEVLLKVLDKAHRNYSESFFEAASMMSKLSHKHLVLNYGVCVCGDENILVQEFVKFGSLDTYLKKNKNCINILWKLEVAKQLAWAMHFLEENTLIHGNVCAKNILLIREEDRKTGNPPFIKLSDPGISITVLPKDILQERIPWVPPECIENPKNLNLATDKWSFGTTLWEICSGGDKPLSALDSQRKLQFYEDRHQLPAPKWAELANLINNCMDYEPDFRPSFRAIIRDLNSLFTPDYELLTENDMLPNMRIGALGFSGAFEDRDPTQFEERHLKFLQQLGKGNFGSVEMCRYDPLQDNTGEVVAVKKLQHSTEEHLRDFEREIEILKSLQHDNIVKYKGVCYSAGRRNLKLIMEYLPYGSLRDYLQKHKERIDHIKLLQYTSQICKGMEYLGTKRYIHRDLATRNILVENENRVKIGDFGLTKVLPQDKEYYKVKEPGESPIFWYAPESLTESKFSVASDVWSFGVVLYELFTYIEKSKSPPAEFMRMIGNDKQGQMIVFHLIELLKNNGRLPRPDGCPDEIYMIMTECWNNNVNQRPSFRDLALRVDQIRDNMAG

[10] = biological target: Tyrosine-protein kinase SYK (Homo sapiens) (UniProt P43405); test: Inhibition of SYK (unknown origin) at 0.8 ug/ml
[11] = biological target: Glycogen synthase kinase-3 beta (Homo sapiens) (UniProt P49841); test: Inhibition of GSK3beta (unknown origin) at 0.8 ug/ml
Chain of Glycogen synthase kinase-3 beta (Homo sapiens) (P49841 whole entry, looked up): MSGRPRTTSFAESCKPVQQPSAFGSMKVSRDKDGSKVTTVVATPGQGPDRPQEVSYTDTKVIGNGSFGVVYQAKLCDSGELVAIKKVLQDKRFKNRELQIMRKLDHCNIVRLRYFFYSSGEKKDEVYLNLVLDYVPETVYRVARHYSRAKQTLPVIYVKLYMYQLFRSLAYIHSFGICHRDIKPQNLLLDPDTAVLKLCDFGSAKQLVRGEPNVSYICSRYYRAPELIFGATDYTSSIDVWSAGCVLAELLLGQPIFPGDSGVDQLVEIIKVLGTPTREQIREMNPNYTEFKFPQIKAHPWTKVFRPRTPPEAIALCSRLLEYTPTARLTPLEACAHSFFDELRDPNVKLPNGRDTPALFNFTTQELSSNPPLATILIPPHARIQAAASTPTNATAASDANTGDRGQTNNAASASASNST

[12] = biological target: T3, Inhibitor of nuclear factor kappa-B kinase subunit beta (Homo sapiens) (UniProt O14920); test: Inhibition of IKKbeta (unknown origin) at 0.8 ug/ml
T3 sequence (whole entry): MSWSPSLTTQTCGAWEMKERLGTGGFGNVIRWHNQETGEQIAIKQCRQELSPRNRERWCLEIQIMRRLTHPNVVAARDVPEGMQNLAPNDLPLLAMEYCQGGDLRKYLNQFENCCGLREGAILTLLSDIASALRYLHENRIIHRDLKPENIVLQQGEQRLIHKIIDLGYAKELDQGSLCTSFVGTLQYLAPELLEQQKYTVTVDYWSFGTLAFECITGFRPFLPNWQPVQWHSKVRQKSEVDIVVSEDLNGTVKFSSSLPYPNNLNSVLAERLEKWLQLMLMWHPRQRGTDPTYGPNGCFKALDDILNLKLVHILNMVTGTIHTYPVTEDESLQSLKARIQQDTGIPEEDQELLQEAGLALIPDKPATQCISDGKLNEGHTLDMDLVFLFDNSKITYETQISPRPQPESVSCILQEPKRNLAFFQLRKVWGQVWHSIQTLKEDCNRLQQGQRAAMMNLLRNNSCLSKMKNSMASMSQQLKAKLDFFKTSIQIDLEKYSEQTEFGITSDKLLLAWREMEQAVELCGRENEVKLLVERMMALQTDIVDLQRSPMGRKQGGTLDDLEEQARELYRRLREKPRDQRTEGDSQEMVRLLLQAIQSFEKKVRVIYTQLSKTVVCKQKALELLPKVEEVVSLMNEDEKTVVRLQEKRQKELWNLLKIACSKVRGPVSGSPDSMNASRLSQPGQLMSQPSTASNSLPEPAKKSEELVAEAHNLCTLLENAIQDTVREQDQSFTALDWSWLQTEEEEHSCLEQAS

[13] = organism: Homo sapiens; test: Inhibition of Drak (unknown origin) at 0.8 ug/ml
[14] = biological target: T2, Serine/threonine-protein kinase B-raf; test: Inhibition of BRAF1 (unknown origin)
[15] = biological target: T4, Aurora kinase A (Homo sapiens) (UniProt O14965); test: Inhibition of Aurora A (unknown origin) at 0.8 ug/ml
T4 sequence (whole entry): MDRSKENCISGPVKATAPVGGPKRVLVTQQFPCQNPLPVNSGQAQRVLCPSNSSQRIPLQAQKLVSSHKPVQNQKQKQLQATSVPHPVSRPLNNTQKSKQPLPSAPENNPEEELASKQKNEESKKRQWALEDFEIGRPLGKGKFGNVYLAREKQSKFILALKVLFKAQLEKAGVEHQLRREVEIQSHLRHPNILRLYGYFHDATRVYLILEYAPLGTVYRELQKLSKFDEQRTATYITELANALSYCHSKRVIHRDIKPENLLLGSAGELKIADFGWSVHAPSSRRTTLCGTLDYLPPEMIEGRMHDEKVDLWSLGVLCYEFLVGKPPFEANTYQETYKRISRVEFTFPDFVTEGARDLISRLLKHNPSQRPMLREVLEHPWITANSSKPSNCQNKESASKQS

[16] = biological target: T1, RAC-alpha serine/threonine-protein kinase; test: Inhibition of Akt1 in human OVCAR8 cells assessed as GSK3beta phosphorylation at 1 uM by Western blotting analysis; format: cell-based; conditions: OVCAR-8; summary of the method: as §2
[17] = biological target: T1, RAC-alpha serine/threonine-protein kinase; test: Inhibition of Akt1-mediated phosphorylation at Ser473 in human OVCAR8 cells at 1 uM by Western blotting analysis; format: cell-based; conditions: OVCAR-8; summary of the method: as §2
[18] = test system: OVCAR-8; test: Induction of apoptosis in human OVCAR8 cells assessed as accumulation at sub-G1 phase at 20 uM after 48 hrs by annexin V-FITC/propidium iodide staining-based FACS flow cytometric analysis (reference value: 1.2%); format: functional
Summary of the method: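 OVCAR-8 cells (5 × 10⁴ cells/ml, 5 ml) grown in 25 cm² flasks, treated with vehicle or compound for 48 h. Cells harvested, washed twice with ice-cold PBS, stained with annexin V-FITC/propidium iodide, analysed by flow cytometry.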

| Structure (SMILES) | IC50 [2] | IC50 [3] | IC50 [4] | IC50 [5] | further results |
| --- | --- | --- | --- | --- | --- |
| Clc1ccc(C(NC2CCCCC2)c2ccc(-c3cccnc3)cc2)cc1 (stereo unspecified) |  |  |  |  | inhibition [1]: 20% |
| Clc1ccc(C(NCc2ccccc2)c2ccc(-c3ncnc4[nH]cnc34)cc2)cc1 (stereo unspecified) | 16.2 µM | 12.1 µM | 12.5 µM | 0.74 µM |  |
| CC(C)NC(c1ccc(Cl)cc1)c1ccc(-c2cn[nH]c2)cc1 (stereo unspecified) | 11.6 µM | 10.7 µM | 12.2 µM | 0.37 µM |  |
| Clc1ccc(C(NCc2ccccc2)c2ccc(-c3ccncc3)cc2)cc1 (stereo unspecified) | 16.3 µM | 12.5 µM | 18.5 µM | 1.25 µM |  |
| CC(C)CNC(c1ccc(Cl)cc1)c1ccc(-c2cn[nH]c2)cc1 (stereo unspecified) | 14.1 µM | 5.4 µM | 8.1 µM | 0.9 µM |  |
| Clc1ccc(C(NC2CCCCC2)c2ccc(-c3ccncc3)cc2)cc1 (stereo unspecified) | 12.4 µM | 3.2 µM | 15.6 µM | 1.26 µM |  |
| CN[C@@H]1C[C@H]2O[C@@](C)([C@@H]1OC)n1c3ccccc3c3c4c(c5c6ccccc6n2c5c31)C(=O)NC4 [STAUROSPORINE] |  |  |  |  | IC50 [6]: 0.026 µM; IC50 [7]: 0.015 µM |
| Clc1ccc(C(Nc2ccccc2)c2ccc(-c3cn[nH]c3)cc2)cc1 (stereo unspecified) |  |  |  |  | inhibition [1]: 29% |
| OCCNC(c1ccc(Cl)cc1)c1ccc(-c2cn[nH]c2)cc1 (stereo unspecified) | 27.6 µM |  | 34.7 µM | 0.65 µM |  |
| CC(C)(C)NC(c1ccc(Cl)cc1)c1ccc(-c2cccnc2)cc1 (stereo unspecified) |  |  |  |  | inhibition [1]: 19% |
| CC(C)NC(c1ccc(Cl)cc1)c1ccc(-c2ccncc2)cc1 (stereo unspecified) | 17.3 µM | 13.9 µM | 22.8 µM | 0.22 µM |  |
| Clc1ccc(C(NC2CC2)c2ccc(-c3cn[nH]c3)cc2)cc1 (stereo unspecified) | 15.6 µM | 7.8 µM | 7.9 µM | 0.48 µM |  |
| CC(C)CNC(c1ccc(Cl)cc1)c1ccc(-c2ncnc3nc[nH]c23)cc1 (stereo unspecified) | 7.7 µM | 5.3 µM | 9.9 µM | 0.74 µM |  |
| Clc1ccc(C(Nc2ccccc2)c2ccc(-c3ccncc3)cc2)cc1 (stereo unspecified) |  |  |  |  | inhibition [1]: 26% |
| Clc1ccc(C(NC2CCCCC2)c2ccc(-c3cn[nH]c3)cc2)cc1 (stereo unspecified) | 26.8 µM | 2.1 µM | 5.5 µM | 1.1 µM |  |
| CC(C)(C)NC(c1ccc(Cl)cc1)c1ccc(-c2cn[nH]c2)cc1 (stereo unspecified) | 8.9 µM | 5.3 µM | 8.1 µM | 0.038 µM | inhibition [8]: inactive; inhibition [9]: 19.5%; inhibition [10]: 0.98%; inhibition [11]: 7.2%; inhibition [12]: 1.8%; inhibition [13]: 12%; IC50 [14]: 0.88 µM; inhibition [15]: 28.3%; inhibition [16]: Active; inhibition [17]: Active; Activity [18]: 66.8% |
| CC(C)CNC(c1ccc(Cl)cc1)c1ccc(-c2cccnc2)cc1 (stereo unspecified) |  |  |  |  | inhibition [1]: 10% |
| CC(C)CNC(c1ccc(Cl)cc1)c1ccc(-c2ccncc2)cc1 (stereo unspecified) | 15.5 µM | 3.3 µM | 16.3 µM | 1.43 µM |  |
| NCCNC(c1ccc(Cl)cc1)c1ccc(-c2cn[nH]c2)cc1 (stereo unspecified) | 10.7 µM |  | 11.1 µM | 0.82 µM |  |
| CC(C)(C)NC(c1ccc(Cl)cc1)c1ccc(-c2ccncc2)cc1 (stereo unspecified) | 14.4 µM | 3.9 µM | 16.1 µM | 0.17 µM |  |
| Clc1ccc(C(NCc2ccccc2)c2ccc(-c3cn[nH]c3)cc2)cc1 (stereo unspecified) | 8.3 µM | 5.3 µM | 11.9 µM | 1.32 µM |  |
| Clc1ccc(C(NC2CC2)c2ccc(-c3ncnc4[nH]cnc34)cc2)cc1 (stereo unspecified) | 13.4 µM | 11.9 µM | 30.6 µM | 0.47 µM |  |
| O=S(=O)(NCCNC/C=C/c1ccc(Br)cc1)c1cccc2cnccc12 | 15.7 µM | 11.4 µM | 10.5 µM |  |  |
| CC(C)NC(c1ccc(Cl)cc1)c1ccc(-c2ncnc3nc[nH]c23)cc1 (stereo unspecified) | 8.5 µM | 13.2 µM | 17 µM | 0.16 µM |  |
| Clc1ccc(C(NC2CCCCC2)c2ccc(-c3ncnc4[nH]cnc34)cc2)cc1 (stereo unspecified) | 14.4 µM | 11 µM | 8.6 µM | 0.64 µM |  |
